An excerpt weighted towards active compounds, which were near 1.8% of everything screened.
NPY2 pot ag = human NPY-Y2 potentiation or agonism, primary screen; P49146; cells expressing NPY-Y2, potentiator/agonist read-out; activation, % at 3.6 µM; actives 0.45% (n = 220,000); AID 1359; in the data active means activation above about 27%;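 further: cells stimulated with NPY near EC25 plus isoproterenol at EC100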
NPY1 pot ag = potentiates or activates human NPY-Y1 receptor. actives 0.37% (n = 220,000). AID 1304. NPY-Y1 expressing cells, potentiator/agonist activation. activation, % at 3.6 µM. P25929; in the data active means activation above about 33%, passing the limit was not always enough;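 further: cells stimulated with NPY at EC10 then isoproterenol at EC100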
Target sequence (P25929 whole entry, looked up): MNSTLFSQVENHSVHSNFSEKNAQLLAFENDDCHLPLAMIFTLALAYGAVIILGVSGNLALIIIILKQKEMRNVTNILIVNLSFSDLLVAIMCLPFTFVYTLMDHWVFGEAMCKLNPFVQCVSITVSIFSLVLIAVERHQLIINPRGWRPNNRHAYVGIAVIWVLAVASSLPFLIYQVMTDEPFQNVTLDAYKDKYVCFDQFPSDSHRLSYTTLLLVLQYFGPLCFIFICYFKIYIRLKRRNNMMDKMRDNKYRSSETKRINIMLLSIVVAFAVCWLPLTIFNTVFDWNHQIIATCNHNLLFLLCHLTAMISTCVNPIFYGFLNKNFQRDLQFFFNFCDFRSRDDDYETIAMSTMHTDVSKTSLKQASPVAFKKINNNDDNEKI
NPY Y2 blocker = antagonists of human neuropeptide Y receptor Y2. P49146. NPY-Y2 expressing cells, antagonist mode. inhibition, % at 2.7 µM. actives 0.99% (n = 140,000)
NPY-Y1 antag = NPY-Y1 (human) receptor antagonism; actives 1% (n = 200,000); HEK293-CNG Y1 cells, membrane potential fluorescence; NPY at EC95, then isoproterenol; P25929; inhibition, % at 3.6 µM;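 active means inhibition above the campaign mean inhibition of all tested compounds plus 3 SD, cut at about 20% in these data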
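Material: HEK293 Y1/CNG channel cell line; also added: NPY (25 nM), isoproterenol (1 µM), Ro 20-1724 (25 µM); doses: one concentration, 3.6 µM, in 0.4% DMSO; schedule: compound incubation 1 h at room temperature, readout 45 min post-stimulation; technique: membrane potential fluorescence; measure: fluorescence ratio normalized to % inhibition between controls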
NPY-Y1 ant conf = human NPY-Y1 antagonism, confirmation; shares compounds with NPY-Y1 antag; HEK293-CNG NPY-Y1, membrane potential fluorescence, cAMP; NPY challenge against isoproterenol-raised cAMP; inhibition, % at 3.6 µM; actives 21% (n = 1,200); AID 1254; in the data active means inhibition above about 20%
NPY-Y2 antag ct = human NPY-Y2 antagonism in NPY-Y1 counter-screen. shares compounds with NPY-Y1 antag. HEK293 NPY-Y2 CNG membrane potential fluorescence; cells given NPY, then isoproterenol. inhibition, % at 3.6 µM. actives 28% (n = 1,200). AID 1255
Numbers stand for hits; - = inactive; . = no result given. Unless noted, no stated cut-off is given here; in the data, active means inhibition above about 17%; inactive means the rest.

SMILES	NPY2 pot ag	NPY1 pot ag	NPY Y2 blocker	NPY-Y1 antag	NPY-Y1 ant conf	NPY-Y2 antag ct
CC(C)C(C)NC(=O)CN1C(=O)NC2(CCCc3ccccc32)C1=O (stereo not given)	-	-	.	-	.	.
Cc1ccc(NC(=S)NCCN(C2CCCCC2)C2CCCC2)cc1C	-	-	.	28	-	-
Nn1c(COc2ccc(Cl)cc2)nc2ccccc2c1=O	-	-	-	-	.	.
Cc1ccc(C)c(N(C(=O)c2nsc(Cl)c2Cl)C(C(=O)NC2CCCC2)c2ccc(O)cc2)c1 (stereo not given)	-	-	-	-	.	.
Cc1cc(C)c2c(CN3CCN(C/C=C/c4ccccc4)CC3)cc(=O)oc2c1	-	-	-	25	-	18
CCOC(=O)c1c(N2C(=O)Nc3ccccc3N2O)sc2c1CCCC2	-	-	-	-	.	.
CCOC(=O)N1CCN(C(=O)c2ccc3c(=O)n(Cc4ccccc4OC)c(=S)[nH]c3c2)CC1	-	-	-	22	-	-
COc1ccc(C(=O)NC2CCCCCC2)cc1S(=O)(=O)N1CCCC1	-	-	.	-	.	.
CSc1cccc(NC(=O)CN(c2ccccc2)S(=O)(=O)N(C)C)c1	-	-	-	20	-	-
CS(=O)(=O)N(CC(=O)NCc1ccccc1)C1CCCCC1	-	-	-	-	.	.
C=CCOC(=O)c1c(C)nc2cc3c(cc2c1C)OCO3	-	-	-	-	.	.
COc1ccc(NC(C)=O)cc1NC(=O)c1ccc(Cl)cc1	-	-	.	-	.	.
O=C(O)CC/C(=N\NC(=O)c1ccccc1Br)c1ccccc1	-	-	-	-	.	.
COc1cc2c(cc1OC)CN(CC(=O)Nc1ccc(Cl)c(S(=O)(=O)N(C)C)c1)CC2	-	-	.	-	.	.
CC1(C)Cc2c(sc3c2c(=O)n(-c2cccc(Cl)c2)c(=O)n3CC(N)=O)CO1	-	-	.	.	.	.
COc1ccc(C(=O)c2c(C)c3cc(C)ccc3n2CC(O)CN2CCOCC2)cc1 (stereo not given)	-	-	-	-	.	.
O=C(OCN1C(=O)c2ccccc2C1=O)c1ccc2c(=O)n3c(nc2c1)CCC3	-	-	-	-	.	.
CCn1c(C(=O)OC)cc2c1ccn2-c1ccc(F)cc1	-	-	-	27	-	-
C=CCN(C(=O)CSc1nc2ccsc2c(=O)n1Cc1ccccn1)c1ccccc1	-	-	.	-	.	.
CC(C)CCNC(=O)/C=C/c1ccc(Br)cc1	-	-	-	20	-	-
COc1cccc2c3c(c(C)nc12)CCN3c1ccccc1	-	-	.	23	-	21
COc1ccc(C(=O)Nc2cccc(OC)c2)cc1	-	-	-	-	.	.
CS(=O)(=O)c1nc(-c2ccco2)cc(C(F)(F)F)n1	-	-	-	24	-	46
Cc1cc(C)c(C#N)c(SCC(=O)c2cc(C)n(CCc3ccccc3)c2C)n1	-	-	-	23.6	-	-
O=C(Oc1ccc(Br)cc1C(=S)N1CCCC1)c1ccccc1Cl	-	-	-	-	.	.
SMILES	NPY2 pot ag	NPY1 pot ag	NPY Y2 blocker	NPY-Y1 antag	NPY-Y1 ant conf	NPY-Y2 antag ct
COc1ccccc1OCCOCCOc1c(C)cc(C)cc1Br	-	-	-	24	-	-
COc1ccc(C(=O)NNC(=O)c2ccc(S(=O)(=O)N3CCCCC3)cc2)cc1	-	-	.	-	.	.
CC(C)C(=O)N1CCN(c2ccccc2NC(=O)c2ccc(C#N)cc2F)CC1	-	-	.	42	-	-
COc1ccccc1NC(=O)COc1ccc(Br)cc1CNCCCN1CCOCC1	-	-	.	22	-	-
CC(C)S(=O)(=O)CC(=O)c1ccc(Cl)cc1	-	-	.	-	.	.
O=[N+]([O-])c1cccc(-c2noc(COc3ccccc3)n2)c1	-	-	.	25	-	-
CC1CC(C)CN(S(=O)(=O)c2ccc(C(=O)N(c3ccccn3)C3CCCCC3)cc2)C1 (stereo not given)	-	-	.	31	-	-
Cc1ccc(S(=O)(=O)NC(C(=O)Oc2ccc3c(C(F)(F)F)cc(=O)oc3c2)c2ccccc2)cc1 (stereo not given)	-	-	-	-	.	.
COc1ccc(NC(=S)NNC(=O)Cn2nc(C(F)F)cc2C(F)F)cc1	-	-	-	-	.	.
COc1cccc(CNC(=O)CCC2CCCN(C(=O)c3cc(C4CC4)[nH]n3)C2)c1 (stereo not given)	-	-	.	-	.	.
CC(O)C(NS(=O)(=O)c1ccc(Cl)cc1)C(=O)OCC(=O)N1CCN(c2ccccc2)CC1 (stereo not given)	-	-	-	-	.	.
COc1ccccc1C1=NOC(Cn2c(NCCOCCO)nc3c2c(=O)n(C)c(=O)n3C)C1 (stereo not given)	-	-	.	.	.	.
Cc1nc(SCc2cccc(Oc3ccccc3)c2)n[nH]1	-	-	-	23	-	34
COc1ccc(OCC(O)CN2CCN(c3ccccc3)CC2)cc1 (stereo not given)	-	-	.	-	.	.
OCCNCc1cc(Br)ccc1OCc1ccc(F)cc1	-	-	.	-	.	.
Cc1occc1-c1nnc(SCC(=O)O)n1-c1ccccc1	-	-	.	.	.	.
C/C(CCc1ccccc1)=N/NC(=O)C(=O)NCc1ccccc1	-	-	.	-	.	.
Cc1cc(C(=O)Cn2nc(C(=O)O)c3ccccc3c2=O)c(C)n1-c1ccc(F)cc1	-	-	-	22	-	-
COc1cccc(NC(=O)CN2CCN(c3ccccc3F)CC2)c1	-	-	-	21.7	-	-
O=C(NC1CCCCC1)C(c1cccs1)N(Cc1cccs1)C(=O)c1ccco1 (stereo not given)	-	-	-	47	-	-
O=C(Nc1cccc(Cl)c1)c1ccc2c(c1)SC1=NS(=O)(=O)CCN12	-	-	.	-	.	.
CC#CCN(CC#CC)S(=O)(=O)c1ccc(-n2cnnn2)c(OC)c1	-	-	-	20.8	-	-
COc1ccc(CC2(CO)CCN(CC3=CC[C@H]4C[C@@H]3C4(C)C)CC2)cc1	-	-	.	22	-	-
CC(C)(CNS(C)(=O)=O)SCc1ccc(Cl)cc1	-	-	.	-	.	.
CSc1nc(N2CCN(c3ccccc3Cl)CC2)c2ccccc2n1	-	-	.	30	22	27
SMILES	NPY2 pot ag	NPY1 pot ag	NPY Y2 blocker	NPY-Y1 antag	NPY-Y1 ant conf	NPY-Y2 antag ct
Cc1nn(-c2ccccc2)c2nc(N)c(C#N)c(-c3ccc(F)cc3)c12	-	-	-	22.8	-	-
O=C(Nc1cc(S(=O)(=O)N2CCCCC2)ccc1O)c1ccccc1NS(=O)(=O)c1ccc(F)cc1	-	-	-	-	.	.
O=C(Nc1ncc(Cc2ccc(SC(F)F)cc2)s1)c1ccccc1	-	-	-	21	-	-
COc1ccc(-c2nc3ccccc3n2Cc2ccccc2)cc1	-	-	-	-	.	.
COC(=O)c1cc2c(ccn2-c2ccc(F)cc2)n1Cc1ccc(OC)cc1	-	-	-	24	-	-
COc1cccc(-c2nnc3sc(-c4ccccc4)nn23)c1	-	-	-	-	.	.
COC(=O)c1ccc(C2C(Oc3ccc(OC)cc3)C(=O)N2CCc2ccc(F)cc2)cc1 (stereo not given)	-	-	-	21	-	-
CCOC(=O)CC(NC(=O)C(CC)c1ccccc1)c1ccccc1Cl (stereo not given)	-	-	-	25	-	-
C=CCN(C(=O)CSc1nc2c(sc3ccccc32)c(=O)n1CCN(CC)CC)c1ccccc1	-	-	.	23	44	65
Cc1nnc(SC(C)C(=O)Nc2ccc(Cl)cn2)n1Cc1ccccc1 (stereo not given)	-	-	-	-	.	.
Cn1c2c(c(=O)n(C)c1=O)C(C(F)(F)F)(C(F)(F)F)N=C(CCC1CCCCC1)N2	-	-	-	22	-	40
COCCCN1CCN(C2Cc3ccccc3Sc3ccc(Cl)cc32)CC1 (stereo not given)	-	-	-	25.9	-	-
